In ChEMBL document CHEMBL6120954, “Development of Fragment-Based Inhibitors of the Bacterial Deacetylase LpxC with Low Nanomolar Activity” (J Med Chem, 2024):
≈ marks a conversion by molar mass, not a printed value.

Key:
[1] = molecular target: Elastase (Pseudomonas aeruginosa (strain ATCC 15692 / PAO1 / 1C / PRS 101 / LMG12228)) (UniProt P14756); test: Inhibition of Pseudomonas aeruginosa PA14 LasB at 20 uM by FRET assay relative to control
[2] = Inhibition of Escherichia coli LpxC C63A mutant assessed as inhibition constant incubated for 30 mins by microplate reader analysis
In short: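 Purified E. coli LpxC C63A (15 nM final), expressed in E. coli BL21(DE3), with 25 μM UDP-3-O-[(R)-3-hydroxymyristoyl]-N-acetylglucosamine. Buffer was 40 mM MES pH 6.0, 80 μM DTT, 0.02% Brij 35 and 2% DMSO, with inhibitor at 20 nM–20 μM, for 30 min at 37 °C. The reaction was stopped with NaOH, neutralised with acetic acid, and product was derivatised with o-phthaldialdehyde/2-mercaptoethanol (ex 340, em 460 nm). Runs were done at least three times.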

[3] = system: Escherichia coli; test: Antibacterial activity against Escherichia coli BL21(DE3) assessed as inhibition of visible bacterial growth incubated for 20 hrs by microdilution method; format: functional
In short: (§1)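 Broth microdilution in LB. Overnight cultures (37 °C, 200 rpm) were diluted 1:1000 and mixed with 2-fold compound dilutions in DMSO, giving 5 × 10⁵ cfu mL⁻¹, 5% DMSO and final compound concentrations of 64–0.016 μg mL⁻¹. Plates were incubated 20 h at 37 °C. MIC was the lowest concentration preventing visible growth, from at least three runs on separate days.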

[4] = Metabolic stability in CD-1 mouse microsome; format: ADME; conditions: microsomes
[5] = Metabolic stability in CD-1 mouse liver S9 fraction assessed as half life in presence of NADPH by HPLC-MS/MS analysis; format: ADME, subcellular
In short: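 Compound at 1 μM was incubated at 37 °C for 120 min with pooled mouse liver S9 (1 mg/mL), 2 mM NADPH, 1 mM UDPGA, 10 mM MgCl₂, 5 mM GSH and 0.1 mM PAPS. Aliquots taken at set times were quenched with 2 volumes of cold acetonitrile containing diphenhydramine internal standard and centrifuged. Remaining compound was quantified by HPLC–MS/MS to derive half-life, with testosterone, verapamil and ketoconazole as activity controls.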

[6] = Plasma protein binding in human; format: ADME, cell-free
[7] = species on record: Homo sapiens; test: Inhibition of TACE (unknown origin) at 100 uM relative to control
[8] = system: Escherichia coli; test: Antibacterial activity against Escherichia coli BL21(DE3) assessed as Diameter of inhibition zone incubated for 20 hrs by disc diffusion assay; format: functional
In short: (§2)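 E. coli BL21(DE3) and the defective strain D22 were grown overnight in LB at 37 °C and 200 rpm, and 150 μL was spread on LB agar. Each compound (0.15 μmol in 10 or 15 μL DMSO) was spotted on 6 mm filter paper discs, with DMSO as negative and CHIR-090 as positive control. Plates were incubated overnight at 37 °C and the growth-inhibition zone diameter was measured.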

[9] = system: Escherichia coli; test: Antibacterial activity against Escherichia coli D22 assessed as inhibition of visible bacterial growth incubated for 20 hrs by microdilution method; format: functional; in short: as §1
[10] = molecular target: Elastase (Pseudomonas aeruginosa (strain ATCC 15692 / PAO1 / 1C / PRS 101 / LMG12228), UniProt P14756); test: Inhibition of Pseudomonas aeruginosa PA14 LasB by FRET assay
Sequence of Elastase (P14756 whole entry, the tested form may be a part): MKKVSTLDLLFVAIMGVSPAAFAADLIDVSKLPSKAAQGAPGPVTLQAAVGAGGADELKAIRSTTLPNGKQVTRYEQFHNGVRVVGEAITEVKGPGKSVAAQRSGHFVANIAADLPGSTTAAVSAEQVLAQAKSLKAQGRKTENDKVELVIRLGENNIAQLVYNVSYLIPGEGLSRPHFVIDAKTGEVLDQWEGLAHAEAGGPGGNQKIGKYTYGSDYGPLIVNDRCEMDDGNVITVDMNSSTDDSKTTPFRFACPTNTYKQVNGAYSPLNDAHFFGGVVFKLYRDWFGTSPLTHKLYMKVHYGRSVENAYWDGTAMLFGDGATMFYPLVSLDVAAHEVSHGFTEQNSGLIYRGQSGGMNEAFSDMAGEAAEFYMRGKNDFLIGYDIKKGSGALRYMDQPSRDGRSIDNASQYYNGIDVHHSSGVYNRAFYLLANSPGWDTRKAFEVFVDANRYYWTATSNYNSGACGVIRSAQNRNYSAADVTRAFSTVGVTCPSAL

[11] = system: Escherichia coli; test: Antibacterial activity against Escherichia coli D22 assessed as diameter of inhibition zone incubated for 20 hrs by disc diffusion assay; format: functional; in short: as §2
[12] = molecular target: T1, UDP-3-O-acyl-N-acetylglucosamine deacetylase (Pseudomonas aeruginosa, UniProt B5ATN6); test: Inhibition of Pseudomonas aeruginosa LpxC
T1 sequence (B5ATN6 whole entry): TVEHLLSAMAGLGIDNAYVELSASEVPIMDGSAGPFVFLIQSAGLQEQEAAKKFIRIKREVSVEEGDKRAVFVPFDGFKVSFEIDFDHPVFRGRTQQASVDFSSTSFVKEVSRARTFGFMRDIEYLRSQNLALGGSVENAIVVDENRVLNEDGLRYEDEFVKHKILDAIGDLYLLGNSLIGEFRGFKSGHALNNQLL
In short: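 Buffer was 50 mM potassium phosphate pH 7.5, 80 μM DTT, 0.02% Brij 35 and 2% DMSO, with inhibitor at 5 nM–5 μM, for 30 min at 37 °C. The reaction was stopped with HCl. Substrate and product were quantified by LC–MS/MS MRM peak areas relative to the uninhibited reaction, in at least two runs.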

Sequence of Elastase (Pseudomonas aeruginosa (strain ATCC 15692 / PAO1 / 1C / PRS 101 / LMG12228)) (P14756 198-498 limits assumed): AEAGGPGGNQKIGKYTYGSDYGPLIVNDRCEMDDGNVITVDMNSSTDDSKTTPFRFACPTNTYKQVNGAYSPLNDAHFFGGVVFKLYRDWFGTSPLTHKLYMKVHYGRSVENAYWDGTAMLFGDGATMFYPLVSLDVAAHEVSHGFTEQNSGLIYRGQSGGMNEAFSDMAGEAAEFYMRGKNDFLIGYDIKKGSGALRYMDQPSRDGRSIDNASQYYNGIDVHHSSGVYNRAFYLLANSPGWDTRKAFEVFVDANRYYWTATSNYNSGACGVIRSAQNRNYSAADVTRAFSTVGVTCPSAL

Row | SMILES | inhibition [1] [%] | Ki [2] [nM] | diameter of the inhibition zone (DIZ) [8] | further results
1 | Cc1noc(C)c1COC[C@H](O)[C@H](OCc1ccc(C#Cc2ccc(CN3CCOCC3)cc2)cc1)C(=O)NO | < 10 |  |  | 
2 | O=C(NC[C@@H](OCc1ccc(C#Cc2ccc(CN3CCOCC3)cc2)cc1)C(=O)NO)c1c[nH]c2ccccc12 |  | 1580 |  | 
3 | O=C(NC[C@H](OCc1ccc(C#Cc2ccc(CN3CCOCC3)cc2)cc1)C(=O)NO)c1ccccc1 |  |  |  | MIC [3]: > 16 µg/mL
4 | O=C(NO)[C@H](OCc1ccc(C#Cc2ccc(CN3CCOCC3)cc2)cc1)[C@H](O)COCc1ccccc1 | < 10 |  |  | 
5 | O=C(NC[C@@H](OCc1ccc(C#Cc2ccc(CN3CCOCC3)cc2)cc1)C(=O)NO)c1ccccc1 |  |  |  | MIC [3]: > 16 µg/mL
6 | O=C(NC[C@H](OCc1ccc(C#Cc2ccc(CN3CCOCC3)cc2)cc1)C(=O)NO)c1cc2ccccc2[nH]1 | < 10 | 87 |  | 
7 | O=C(NC[C@H](OCc1ccc(C#Cc2ccc(CN3CCOCC3)cc2)cc1)C(=O)NO)c1cc[nH]n1 |  |  |  | Stability [4]: Stable; t1/2 [5]: 1.07 h
8 | O=C(NC[C@H](OCc1ccc(C#Cc2ccc(CN3CCOCC3)cc2)cc1)C(=O)NO)c1c[nH]c2ccccc12 |  | 10.7 |  | Stability [4]: Stable; fraction unbound [6]: < 0.03; inhibition [7]: < 10%
9 | O=C(NC[C@H](OCc1ccc(C#Cc2ccc(CN3CCOCC3)cc2)cc1)C(=O)NO)c1cccc(-c2ccccc2)c1 | < 10 | 41.5 |  | 
10 | O=C(NO)[C@@H](COCc1ccccc1)OCc1ccc(C#Cc2ccc(CN3CCOCC3)cc2)cc1 |  |  | <=6 mm | 
11 | O=C(NO)[C@@H](OCc1ccc(C#Cc2ccc(CN3CCOCC3)cc2)cc1)[C@@H](O)COCc1ccccc1 | 61 | 280 | 11.2 mm | MIC [9]: 0.13 µg/mL (≈ 0.245 µM); MIC [3]: 4 µg/mL (≈ 7.54 µM); IC50 [10]: 17700 nM; diameter of the inhibition zone (DIZ) [11]: 19.5 mm
12 | O=C(NC[C@@H](OCc1ccc(C#Cc2ccc(CN3CCOCC3)cc2)cc1)C(=O)NO)c1ccc2ccccc2n1 |  | > 2540 | <=6 mm | 
13 | CCc1ccc(-c2ccc(C(=O)N[C@H](C(=O)NO)[C@@H](C)NCc3ccccn3)cc2)cc1 |  |  |  | IC50 [12]: 94.8 nM
14 | O=C(NO)[C@@H](OCc1ccc(C#Cc2ccc(CN3CCOCC3)cc2)cc1)[C@H](O)COCc1ccccc1 | 64.9 |  |  | IC50 [10]: 14800 nM
15 | O=C(NC[C@H](OCc1ccc(C#Cc2ccc(CN3CCOCC3)cc2)cc1)C(=O)NO)c1ccc2ccccc2n1 |  | 377 |  | 
16 | O=C(NO)[C@H](OCc1ccc(C#Cc2ccc(CN3CCOCC3)cc2)cc1)[C@@H](O)COCc1ccccc1 | < 10 | 870 | 8.5 mm | MIC [9]: 4 µg/mL (≈ 7.54 µM); MIC [3]: > 64 µg/mL; diameter of the inhibition zone (DIZ) [11]: 13.3 mm
17 | O=C(NO)[C@H](CO)OCc1ccc(C#Cc2ccc(CN3CCOCC3)cc2)cc1 |  | 410 | 15.7 mm | MIC [9]: 1 µg/mL (≈ 2.44 µM); MIC [3]: 32 µg/mL (≈ 78 µM); diameter of the inhibition zone (DIZ) [11]: 25.8 mm
18 | O=C(COCc1ccc(C#Cc2ccc(CN3CCOCC3)cc2)cc1)NO |  | 1500 | 16.5 mm | MIC [9]: 1 µg/mL (≈ 2.63 µM); MIC [3]: 64 µg/mL (≈ 168 µM); diameter of the inhibition zone (DIZ) [11]: 20.3 mm

Row | SMILES | inhibition [1] [%] | Ki [2] [nM] | diameter of the inhibition zone (DIZ) [8] | further results
19 | O=C(NC[C@@H](OCc1ccc(C#Cc2ccc(CN3CCOCC3)cc2)cc1)C(=O)NO)c1cc(-c2ccccc2)[nH]n1 |  | > 2540 | <=6 mm | 
20 | O=C(NC[C@@H](OCc1ccc(C#Cc2ccc(CN3CCOCC3)cc2)cc1)C(=O)NO)c1cccc(-c2ccccc2)c1 |  | > 2540 |  | 
21 | O=C(NC[C@@H](OCc1ccc(C#Cc2ccc(CN3CCOCC3)cc2)cc1)C(=O)NO)c1ccc2[nH]ccc2c1 |  | 1150 |  | 
22 | O=C(NC[C@H](OCc1ccc(C#Cc2ccc(CN3CCOCC3)cc2)cc1)C(=O)NO)c1cnc2ccccc2c1 | < 10 | 117 |  | 
23 | O=C(NC[C@@H](OCc1ccc(C#Cc2ccc(CN3CCOCC3)cc2)cc1)C(=O)NO)c1ccc(-c2ccccc2)cc1 |  | > 2540 |  | 
24 | O=C(NO)[C@H](COCc1ccccc1)OCc1ccc(C#Cc2ccc(CN3CCOCC3)cc2)cc1 |  |  | <=6 mm | 
25 | O=C(NC[C@H](OCc1ccc(C#Cc2ccc(CN3CCOCC3)cc2)cc1)C(=O)NO)c1cc(-c2ccccc2)[nH]n1 | < 10 | 85.2 |  | 
26 | O=C(NC[C@@H](OCc1ccc(C#Cc2ccc(CN3CCOCC3)cc2)cc1)C(=O)NO)c1ccc(Oc2ccccc2)cc1 |  | > 2540 |  | 
27 | O=C(NC[C@@H](OCc1ccc(C#Cc2ccc(CN3CCOCC3)cc2)cc1)C(=O)NO)c1cc2ccccc2[nH]1 |  | > 2540 |  | 
28 | O=C(NC[C@H](OCc1ccc(C#Cc2ccc(CN3CCOCC3)cc2)cc1)C(=O)NO)c1ccc2[nH]ccc2c1 | < 10 | 9.46 |  | Stability [4]: Stable
29 | O=C(NO)[C@H](CN(Cc1ccccc1)Cc1ccccc1)OCc1ccc(C#Cc2ccc(CN3CCOCC3)cc2)cc1 | < 10 | > 2540 | <=6 mm | MIC [3]: 8 µg/mL (≈ 13.6 µM)
30 | O=C(NC[C@@H](OCc1ccc(C#Cc2ccc(CN3CCOCC3)cc2)cc1)C(=O)NO)c1cnc2ccccc2c1 |  | > 2540 |  | 
31 | Cc1noc(C)c1C(=O)NC[C@@H](OCc1ccc(C#Cc2ccc(CN3CCOCC3)cc2)cc1)C(=O)NO | < 10 | > 2540 |  | 
32 | O=C(NC[C@H](OCc1ccc(C#Cc2ccc(CN3CCOCC3)cc2)cc1)C(=O)NO)c1ccc(Oc2ccccc2)cc1 | < 10 | 323 |  | 
33 | O=C(NO)[C@@H](CO)OCc1ccc(C#Cc2ccc(CN3CCOCC3)cc2)cc1 |  | 240 | 12.3 mm | MIC [9]: 2 µg/mL (≈ 4.87 µM); MIC [3]: 64 µg/mL (≈ 156 µM); diameter of the inhibition zone (DIZ) [11]: 22 mm
34 | Cc1noc(C)c1C(=O)NC[C@H](OCc1ccc(C#Cc2ccc(CN3CCOCC3)cc2)cc1)C(=O)NO |  | 127 |  | 
35 | O=C(NC[C@H](OCc1ccc(C#Cc2ccc(CN3CCOCC3)cc2)cc1)C(=O)NO)c1ccc(-c2ccccc2)cc1 | < 10 | > 2540 |  | 
36 | O=C(NO)[C@@H](CN(Cc1ccccc1)Cc1ccccc1)OCc1ccc(C#Cc2ccc(CN3CCOCC3)cc2)cc1 |  | > 2540 | <=6 mm | MIC [3]: > 64 µg/mL; diameter of the inhibition zone (DIZ) [11]: <=6 mm
